Hits are enriched below; roughly 3.3% of the tested compounds scored in any of these assays.
KCC2 mod: KCC2 (human) Cl- transport modulation. Q9H2X9. KCC2 cells, thallium flux FluoZin-2 fluorescence. B-score of Tl+ flux slope (higher = more flux/activation; lower = inhibition) at 10 µM. hit rate 2.2% among 190,000. AID 1456;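 active means thallium flux slope and its plate-corrected score both differing from the plate sample mean at a set confidence after two filtering rounds, in either direction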;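 further: slope of fluorescence scaled to starting intensity during 10 to 20 s after thallium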
Target sequence (Q9H2X9 whole entry, looked up): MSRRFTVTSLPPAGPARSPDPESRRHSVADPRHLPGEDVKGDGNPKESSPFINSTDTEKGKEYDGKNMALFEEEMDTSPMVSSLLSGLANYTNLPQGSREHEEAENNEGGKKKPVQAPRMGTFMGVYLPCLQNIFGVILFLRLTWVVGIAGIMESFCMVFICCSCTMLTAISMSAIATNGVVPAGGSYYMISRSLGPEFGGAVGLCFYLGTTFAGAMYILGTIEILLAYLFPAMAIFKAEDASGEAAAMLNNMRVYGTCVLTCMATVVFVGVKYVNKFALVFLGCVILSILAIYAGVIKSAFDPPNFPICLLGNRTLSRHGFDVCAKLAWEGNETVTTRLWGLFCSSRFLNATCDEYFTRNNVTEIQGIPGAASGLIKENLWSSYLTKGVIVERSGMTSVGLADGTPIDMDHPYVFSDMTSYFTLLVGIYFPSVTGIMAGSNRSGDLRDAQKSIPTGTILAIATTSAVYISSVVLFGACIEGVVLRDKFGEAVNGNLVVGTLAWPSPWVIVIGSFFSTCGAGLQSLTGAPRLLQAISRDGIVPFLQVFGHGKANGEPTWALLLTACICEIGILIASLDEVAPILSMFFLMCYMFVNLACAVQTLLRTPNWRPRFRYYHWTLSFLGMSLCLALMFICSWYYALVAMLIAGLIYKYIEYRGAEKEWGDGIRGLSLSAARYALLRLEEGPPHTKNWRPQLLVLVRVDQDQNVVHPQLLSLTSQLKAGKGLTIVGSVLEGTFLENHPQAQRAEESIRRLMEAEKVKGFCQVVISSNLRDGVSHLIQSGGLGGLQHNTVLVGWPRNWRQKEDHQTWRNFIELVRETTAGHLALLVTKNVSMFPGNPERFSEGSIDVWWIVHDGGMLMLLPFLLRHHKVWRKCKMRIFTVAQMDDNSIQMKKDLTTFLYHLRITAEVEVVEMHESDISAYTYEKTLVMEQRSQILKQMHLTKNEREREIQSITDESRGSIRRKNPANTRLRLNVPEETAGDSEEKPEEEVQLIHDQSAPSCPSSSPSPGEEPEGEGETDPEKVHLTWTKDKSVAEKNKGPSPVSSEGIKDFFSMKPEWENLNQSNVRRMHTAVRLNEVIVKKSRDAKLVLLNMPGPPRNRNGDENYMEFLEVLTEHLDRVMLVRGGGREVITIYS
ABCG2 block: human ABCG2 inhibition, ABCB1 as counter-screen | Q9UNQ0 | IgMXP3 cells, JC-1 efflux, flow cytometry | inhibition, % at 6.6 µM | hit rate 0.1% among 190,000 | AID 1325;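 active means inhibition above 80%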
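Read-out basis: Efflux inhibition in percent versus controls | Test system: ABCG2 IgMXP3 and barcoded ABCB1 CCRF-Adr cell mix | Quantity: 3 million cells/mL in well | Schedule: 10 min at 25 °C | Control set: Nicardipine as high control, DMSO as low control | Reagent: JC-1 as fluorescent efflux pump substrate | Signal: Flow cytometry of retained JC-1 fluorescence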
PMI act: phosphomannose isomerase (human) activation. hit rate 0.005% among 190,000. purified human PMI, coupled resazurin fluorescence, 20 min; stronger effect = higher value; 1 = vehicle control, 0 substrate-free wells. activation factor at 20 µM;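 active means activation factor of 2 or more at 20 µM, relative to plate controls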
ROMK mod: modulates human ROMK potassium channel activity. P48048. Tet-inducible ROMK, thallium flux fluorescence; actives lie on both sides. B-score at 10 µM. hit rate 2% among 130,000. AID 1918;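 active means signal ratio slope over the read window, or its plate-corrected B-score, at least 3 SD from the plate mean, either direction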;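 further: B-score of the F/F0 ratio slope over 7 to 12 s after thallium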
PMI act satM6P: increases human PMI activity with near-saturating mannose 6-phosphate | hit rate 0.34% among 190,000 | P34949 | activation factor at 20 µM | coupled PMI enzyme assay, resazurin fluorescence, 20 min; stronger effect = higher value; 1 = untreated enzyme, 0 = substrate-free blank | AID 1216;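 active means activation factor of 2 or more at 20 µM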
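Material: human phosphomannose isomerase with PGI, G6PDH, diaphorase coupling enzymes / Reagent: Man-6-P substrate 1.0 mM / Dosing: single compound dose of 20 µM, 1% DMSO final / Incubation: enzyme reaction with compound 20 min at room temperature / Signal: resorufin fluorescence (Ex 544/Em 590 nm) from resazurin via diaphorase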
ABCB1 inh: blocks JC-1 efflux by human ABCB1 transporter. P08183. CCRF-Adr cells, flow cytometry. inhibition, % at 6.6 µM. hit rate 0.067% among 190,000. AID 1326; in the data active means inhibition above about 40%;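 further: higher value means more JC-1 retained so stronger ABCB1 efflux block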
ROMK hit retest: retested hit modulating human ROMK potassium channel; ROMK thallium flux, fluorescence ratio; stronger effect = lower value; normalized thallium flux (F/F0 slope) at 10 µM; shares compounds with ROMK mod; hit rate 54% among 3,000;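 active means Flux at 10 µM at least 3 SD below or above vehicle control mean in one or both replicates; inconclusive means no clear call, values can overlap the other calls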
A number is an active result; i = inactive; ? = inconclusive; nt = no result shown.

SMILES	KCC2 mod	ABCG2 block	PMI act	ROMK mod	PMI act satM6P	ABCB1 inh	ROMK hit retest
CCOC(=O)c1c(C)n(C)c2ccc(OC)c(NC(=O)CCN3CCC(Cc4ccccc4)CC3)c12	i	nt	nt	nt	nt	nt	0.063
CCOC(=O)NC(Nc1sc2c(c1C(=O)OC)CCN(C)C2)(C(F)(F)F)C(F)(F)F	i	i	i	i	i	i	i
CN(C(=O)c1ccc(OC2CCN(CCc3ccccc3)CC2)cc1)C1CCCCC1	i	i	nt	i	nt	i	nt
COC(=O)c1cccc(C(=O)Nc2cnc3ccccc3c2)n1	i	i	i	nt	i	i	0.05
Cc1ccccc1Nc1nc(N)nc(COC(=O)c2cccc(S(=O)(=O)NCc3ccccc3)c2)n1	i	i	i	-3.8	i	i	0.047
O=C(NCc1ccco1)c1ccc(-c2cccc(Cl)c2)o1	nt	i	i	nt	i	i	nt
COc1ccc(/C=C/C2=CC(C)(C)NC(=S)N2)cc1OC	i	i	i	i	i	i	nt
C=CCNc1nc(-c2ccc(O)c(C(N)=O)c2)cs1	nt	i	i	i	i	i	i
O=C(CSCc1ccccc1)NNC(=S)Nc1cccc(Cl)c1Cl	i	i	i	nt	i	i	i
CCCc1nnc(N2C(=O)c3cccc4cccc(c34)C2=O)s1	nt	i	i	2.3	i	i	i
NS(=O)(=O)c1ccc(CCNC(=O)c2ccc(C#CC3(O)CCCCC3)cc2)cc1	i	i	i	i	i	i	i
O=c1c2oc3ccccc3c2ncn1Cc1ccc(F)cc1	i	i	i	i	i	i	nt
CCn1ncc(C2=NOC(C(=O)NCc3ccccc3)C2)c1C (configuration not stated)	i	i	i	3.1	i	i	i
COc1ccc(/C=N\NC(=O)c2c(C)nc3ccc(Br)cn23)cc1	i	i	i	2.3	i	i	0.098
Cc1ccc(C(=O)N2CCN(Cc3ccc4c(c3)OCO4)CC2)cc1[N+](=O)[O-]	i	i	i	i	i	i	nt
Cc1cc(NCCCn2ccnc2)n2ncc(-c3ccccc3)c2n1	i	i	i	-3.3	i	i	i
COc1cc2c(cc1OC)CN(c1nc(CN3CCCCC3)nc3sc4c(c13)CCCC4)CC2	i	i	i	-2.6	i	i	0.064
Cc1cc(C)c(S(=O)(=O)Nc2ccnc(-c3cccnc3)n2)c(C)c1	i	i	i	i	i	i	nt
OC(CNCC1CCCO1)Cn1c2ccccc2c2ccccc21 (configuration not stated)	i	i	i	-4.1	i	i	0.061
CN(C)CCN1C(=O)C(O)=C(C(=O)c2ccco2)C1c1ccccc1F (configuration not stated)	nt	i	i	nt	i	i	i
CC1CC(=O)c2cnc(Nc3ccccc3)nc2C1 (configuration not stated)	i	i	i	i	i	i	nt
CN(CCn1ccnc1)Cc1cn(-c2ccccc2)nc1-c1ccc2c(c1)OCO2	i	i	i	-4.63	i	i	0.0519
CCOCCOC(=O)c1[nH]c2c(c1C)C(=O)CC(c1cccs1)C2 (configuration not stated)	i	i	i	5.7	i	i	i
S=C(Nc1ccc(Br)cc1)NC1CCCCC1	i	i	i	i	i	i	nt
C/C(N)=C(/C#N)C(=O)CSc1nnc(Nc2cccc(C)c2C)s1	i	i	i	nt	i	i	nt
SMILES	KCC2 mod	ABCG2 block	PMI act	ROMK mod	PMI act satM6P	ABCB1 inh	ROMK hit retest
CCN(CC)c1ccc(/C=C2\C(=O)N(c3nnc(C)c(=O)[nH]3)N=C2C)cc1	i	nt	nt	nt	nt	nt	0.029
CCOC(=O)CSc1nnc2n1C(C)(C)Cc1ccccc1-2	i	i	i	i	i	i	nt
CN1C/C(=C/c2ccsc2)C(=O)/C(=C/c2ccsc2)C1	i	i	i	nt	i	i	nt
CSc1ccccc1NC(=O)c1cc(-c2cccnc2)nc2ccc(Br)cc12	i	i	i	i	i	i	nt
O=c1c2cc(Cl)ccc2nc(-c2ccc(Cl)c(Cl)c2)n1O	nt	nt	nt	nt	nt	nt	0.18
Cc1nc2ccccc2n1CC(O)COc1ccccc1Cl (configuration not stated)	i	i	i	i	i	i	0.057
COc1ccccc1OCCCOc1c(C)cc(C)cc1Br	i	i	i	nt	i	i	nt
Cc1ccc(SCC(=O)Nc2ccc(S(N)(=O)=O)cc2)cc1	i	i	i	i	i	i	nt
COc1cc(OC)cc(C(=O)N[C@H](C(=O)NCc2cccs2)C(C)C)c1	i	i	i	i	i	i	nt
NC(=O)c1ccc(N2CCCCC2)c(N2C(=O)C3C4C=CC(C4)C3C2=O)c1 (configuration not stated)	nt	i	i	i	i	i	nt
CCOCCCNC(=O)Cc1ccc(OC)c(OC)c1	i	i	i	nt	i	i	i
O=[N+]([O-])c1cc(/C=N/O)ccc1N1CCCC1	i	i	i	-3.4	i	i	?
C[N+]12CCCCC1C(COC(=O)c1ccc3c(c1)OCO3)CCC2 (configuration not stated)	nt	i	i	i	i	i	nt
CCNc1ccc(S(=O)(=O)N(C)C)cc1NCC(=O)Nc1ccc(Br)cc1F	i	i	i	-3.2	i	i	0.062
CC1CCC/C(=N\NC(=O)Nc2ccccc2)C1 (configuration not stated)	i	i	i	nt	i	i	nt
N#C/C(=C\c1ccncc1)c1nc2ccccc2c(=O)[nH]1	i	i	i	-4.9	i	i	0.051
COc1cc(CN(C2CCCCC2C)S(=O)(=O)c2ccc(S(=O)(=O)NC3CC3)cc2)cc(OC)c1OC (configuration not stated)	i	i	i	i	i	i	nt
COc1cc(C2C(C#N)=C(N)Oc3cc(N(C)C)ccc32)cc2c1OCO2 (configuration not stated)	i	i	i	nt	i	i	0.0576
O=C(C1=C[C@@H](c2ccccc2)C[C@@H](OCc2ccc(CO)cc2)O1)N1CCCCCCC1	i	i	i	nt	i	i	nt
CCCCOc1ccc(CC2CCC(=O)NC2=O)cc1 (configuration not stated)	i	i	i	i	i	i	nt
COc1cc(/C=C(\C#N)C(N)=O)ccc1OS(=O)(=O)c1ccc(C)cc1	i	i	i	nt	i	i	0.041
O=C(N/N=C/c1ccco1)c1cc([N+](=O)[O-])cc([N+](=O)[O-])c1	i	i	i	i	i	i	nt
COCCC1CCCCN1Cc1cn(-c2ccccc2)nc1-c1ccc2c(c1)OCO2 (configuration not stated)	i	i	i	-4.86	i	i	0.0517
CC(=O)C1=C(c2ccccc2)OC(N)=C(C#N)C1c1ccccc1C (configuration not stated)	i	i	i	nt	i	i	nt
CC(C)C(NS(=O)(=O)c1cccc2nsnc12)C(=O)Nc1nccs1 (configuration not stated)	i	nt	nt	i	nt	nt	nt
CC(C)C(c1nnnn1Cc1ccc(F)cc1)N1CCN(C2CCCC2)CC1 (configuration not stated)	i	i	i	-4.6	i	i	0.059
O=C(/C=C/c1ccc([N+](=O)[O-])cc1)OCC(=O)N1c2ccccc2Sc2ccccc21	i	i	i	i	i	i	nt
O/N=C1\CCCc2c1nc(-c1ccccc1F)n2O	i	nt	nt	i	nt	nt	nt

Assay outcomes (PubChem)
